We go through 33 compounds from the M2OR odorant receptor database.

Structures are written as SMILES.

For the first test, the target named is UniProt Q8VG28. The settings on record: stereoisomer not certain. The essentials: (§1)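 Each entry records the cell line, G-protein, co-transfected protein and tags used. Methods varied with the source, often transient luciferase assays in mammalian cell lines. A receptor–molecule pair is called responsive (active) if the original authors judged its signal statistically different from baseline and non-responsive (inactive) otherwise.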
Sequence of UniProt Q8VG28 (Q8VG28 as listed by the source): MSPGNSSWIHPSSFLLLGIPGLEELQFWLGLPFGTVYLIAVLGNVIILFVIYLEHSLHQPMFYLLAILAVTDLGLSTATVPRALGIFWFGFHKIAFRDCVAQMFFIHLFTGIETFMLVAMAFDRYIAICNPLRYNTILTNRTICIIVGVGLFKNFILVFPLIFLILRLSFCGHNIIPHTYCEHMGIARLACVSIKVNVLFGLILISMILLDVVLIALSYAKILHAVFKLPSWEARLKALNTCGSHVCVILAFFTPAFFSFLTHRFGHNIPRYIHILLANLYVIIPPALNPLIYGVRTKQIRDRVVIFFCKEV
Consider `O=C([O-])CCCCC(=O)[O-].[H+].[H+]`, for which the “odorant receptor agonist call” value is “inactive”.

On to `CCCCCO`, for which the “odorant receptor agonist call” value is “inactive”.

Turning to `O=C(O)CCCCCC(=O)O`, the “odorant receptor agonist call” value was “inactive”.

As to `O=C(O)CCCBr`, the “odorant receptor agonist call” value is “inactive”.

Consider `CCCC(C)=O`, for which the “odorant receptor agonist call” value was “inactive”.

As to `CCCCOC(=O)CCC`, the “odorant receptor agonist call” value is “inactive”.

Regarding `O=C(O)CCCCBr`, the “odorant receptor agonist call” value was “inactive”.

Turning to `CCCCCCC(=O)[O-].[H+]`, the “odorant receptor agonist call” value was “inactive”.

As to `CCCCCCCC(=O)[O-].[H+]`, the “odorant receptor agonist call” value was “active”.

In another test the target is T1, UniProt Q8VG49.
T1 sequence (whole entry): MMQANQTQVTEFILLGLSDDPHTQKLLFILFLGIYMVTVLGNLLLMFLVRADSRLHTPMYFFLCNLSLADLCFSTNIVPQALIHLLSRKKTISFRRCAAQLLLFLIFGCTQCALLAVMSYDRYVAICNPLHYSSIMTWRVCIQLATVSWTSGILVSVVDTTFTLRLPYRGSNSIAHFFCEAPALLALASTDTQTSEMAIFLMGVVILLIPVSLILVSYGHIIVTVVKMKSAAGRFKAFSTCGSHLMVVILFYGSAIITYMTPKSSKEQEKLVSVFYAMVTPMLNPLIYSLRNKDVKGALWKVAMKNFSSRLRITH
As to conditions: stereoisomer not certain. The essentials:
as §1
Turning to `CCCCCO`, the “odorant receptor agonist call” value is “inactive”.

On to `CCC(C(=O)O)c1ccccc1` (stereo not drawn), for which the “odorant receptor agonist call” value is “inactive”.

With `O=c1ccc2ccccc2o1`, the “odorant receptor agonist call” value is “inactive”.

In the case of `CCCC(C)=O`, the “odorant receptor agonist call” value was “inactive”.

In the case of `CCCCOC(=O)C(C)OC(=O)CCC` (stereo not drawn), the “odorant receptor agonist call” value is “inactive”.

On to `CCCCCCC(=O)[O-].[H+]`, for which the “odorant receptor agonist call” value is “inactive”.

As to `CCCCCCCC(=O)[O-].[H+]`, the “odorant receptor agonist call” value is “inactive”.

A further test concerns the target T2, UniProt Q8VG53.
T2 sequence (whole entry): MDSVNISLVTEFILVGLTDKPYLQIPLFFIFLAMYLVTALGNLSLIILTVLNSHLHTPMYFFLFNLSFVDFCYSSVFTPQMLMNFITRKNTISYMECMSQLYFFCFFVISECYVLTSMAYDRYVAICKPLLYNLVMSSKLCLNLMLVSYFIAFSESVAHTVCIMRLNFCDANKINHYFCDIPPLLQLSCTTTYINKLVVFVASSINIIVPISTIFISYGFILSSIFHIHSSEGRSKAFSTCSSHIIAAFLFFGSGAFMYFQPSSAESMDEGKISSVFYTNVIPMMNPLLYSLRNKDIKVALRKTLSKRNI
The settings on record: stereoisomer not certain. In a few lines: as §1
As to `CSSSC`, the “odorant receptor agonist call” value is “inactive”.

For `CC1CCC(C(C)C)C(=O)C1` (stereo not drawn), the “odorant receptor agonist call” value was “inactive”.

On to `CCCC=O`, for which the “odorant receptor agonist call” value was “inactive”.

In the case of `CCCCCCC(C)O` (stereo not drawn), the “odorant receptor agonist call” value was “inactive”.

Take `CNc1ccccc1C(=O)OC`: the “odorant receptor agonist call” value is “inactive”.

As for `CC(C)=C1CCC(C)CC1=O` (stereo not drawn), the “odorant receptor agonist call” value is “inactive”.

In the case of `CCOC(=O)C(C)CC` (stereo not drawn), the “odorant receptor agonist call” value is “inactive”.

Turning to `CCOC(=O)CC(C)C`, the “odorant receptor agonist call” value is “inactive”.

`CCCCCOC(=O)CC`: the “odorant receptor agonist call” value was “inactive”.

Turning to `CC(C)=CCCC(C)=CCOC(=O)C(C)C`, the “odorant receptor agonist call” value is “inactive”.

With `COc1ccccc1`, the “odorant receptor agonist call” value is “inactive”.

As to `CCCO`, the “odorant receptor agonist call” value was “inactive”.

As for `Cc1c(C)c(C)c(C=O)c(C)c1C`, the “odorant receptor agonist call” value is “inactive”.

Consider `CCCCCC(C=O)=Cc1ccccc1`, for which the “odorant receptor agonist call” value is “inactive”.

As for `CC(=O)OCc1ccc2c(c1)OCO2`, the “odorant receptor agonist call” value was “inactive”.

Turning to `CCC=CCCC=CC=O`, the “odorant receptor agonist call” value was “inactive”.

For the compound `CCCCCC(=Cc1ccccc1)C(OC)OC`, the “odorant receptor agonist call” value is “inactive”.

On to `CC=Cc1ccc(OC)cc1`, for which the “odorant receptor agonist call” value is “inactive”.

On to `C1CCOCC1`, for which the “odorant receptor agonist call” value is “inactive”.

Consider `CCCCCCC(C=O)=Cc1ccccc1`, for which the “odorant receptor agonist call” value was “inactive”.

Take `CC(=O)C=CC1=C(C)CCCC1(C)C`: the “odorant receptor agonist call” value is “inactive”.

Another test deals with T3, UniProt Q8VG64.
T3 sequence (whole entry): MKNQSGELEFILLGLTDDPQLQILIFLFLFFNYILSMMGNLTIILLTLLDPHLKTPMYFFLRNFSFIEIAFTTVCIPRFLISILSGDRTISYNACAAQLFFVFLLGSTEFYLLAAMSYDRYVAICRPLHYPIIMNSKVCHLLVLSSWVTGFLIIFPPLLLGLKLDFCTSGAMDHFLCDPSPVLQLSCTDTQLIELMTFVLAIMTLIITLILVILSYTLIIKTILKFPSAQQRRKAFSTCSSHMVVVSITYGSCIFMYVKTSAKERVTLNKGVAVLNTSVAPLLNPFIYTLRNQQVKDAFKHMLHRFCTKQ
As to conditions: stereoisomer not certain. The essentials: as §1
For `CSSSC`, the “odorant receptor agonist call” value was “inactive”.

Consider `CC1CCC(C(C)C)C(=O)C1` (stereo not drawn), for which the “odorant receptor agonist call” value was “inactive”.

Consider `CCCC=O`, for which the “odorant receptor agonist call” value was “inactive”.

For the compound `CCCCCCC(C)O` (stereo not drawn), the “odorant receptor agonist call” value is “inactive”.

In the case of `CNc1ccccc1C(=O)OC`, the “odorant receptor agonist call” value is “inactive”.

For `CC(C)=C1CCC(C)CC1=O` (stereo not drawn), the “odorant receptor agonist call” value was “inactive”.

On to `CCOC(=O)C(C)CC` (stereo not drawn), for which the “odorant receptor agonist call” value was “inactive”.

Turning to `CCOC(=O)CC(C)C`, the “odorant receptor agonist call” value was “inactive”.

In the case of `CCCCCOC(=O)CC`, the “odorant receptor agonist call” value is “inactive”.

As for `CC(C)=CCCC(C)=CCOC(=O)C(C)C`, the “odorant receptor agonist call” value is “inactive”.

As for `COc1ccccc1`, the “odorant receptor agonist call” value was “inactive”.

As to `CCCO`, the “odorant receptor agonist call” value is “inactive”.

As for `Cc1c(C)c(C)c(C=O)c(C)c1C`, the “odorant receptor agonist call” value is “inactive”.

For the compound `CCCCCC(C=O)=Cc1ccccc1`, the “odorant receptor agonist call” value is “inactive”.

In the case of `CC(=O)OCc1ccc2c(c1)OCO2`, the “odorant receptor agonist call” value is “inactive”.

For `CCC=CCCC=CC=O`, the “odorant receptor agonist call” value is “inactive”.

Regarding `CCCCCC(=Cc1ccccc1)C(OC)OC`, the “odorant receptor agonist call” value was “inactive”.

Consider `CC=Cc1ccc(OC)cc1`, for which the “odorant receptor agonist call” value was “inactive”.

Turning to `C1CCOCC1`, the “odorant receptor agonist call” value is “inactive”.

Consider `CCCCCCC(C=O)=Cc1ccccc1`, for which the “odorant receptor agonist call” value was “inactive”.

`CC(=O)C=CC1=C(C)CCCC1(C)C`: the “odorant receptor agonist call” value was “inactive”.

A further test has as its target T4, UniProt Q8VG77.
T4 sequence (whole entry): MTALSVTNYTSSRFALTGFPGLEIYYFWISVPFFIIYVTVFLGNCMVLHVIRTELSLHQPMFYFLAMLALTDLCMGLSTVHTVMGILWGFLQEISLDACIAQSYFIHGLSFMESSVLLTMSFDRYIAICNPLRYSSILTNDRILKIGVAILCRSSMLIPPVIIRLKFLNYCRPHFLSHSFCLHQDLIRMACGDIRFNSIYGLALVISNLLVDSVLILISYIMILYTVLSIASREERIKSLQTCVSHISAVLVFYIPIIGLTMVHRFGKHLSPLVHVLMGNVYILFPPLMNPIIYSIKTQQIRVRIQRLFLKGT
As to conditions: stereoisomer not certain. The essentials: as §1
Take `CCCCCO`: the “odorant receptor agonist call” value is “inactive”.

Consider `CCC(C(=O)O)c1ccccc1` (stereo not drawn), for which the “odorant receptor agonist call” value is “inactive”.

`O=c1ccc2ccccc2o1`: the “odorant receptor agonist call” value is “inactive”.

Turning to `CCCC(C)=O`, the “odorant receptor agonist call” value is “inactive”.

Consider `CCCCOC(=O)C(C)OC(=O)CCC` (stereo not drawn), for which the “odorant receptor agonist call” value is “inactive”.

Consider `CCCCCCC(=O)[O-].[H+]`, for which the “odorant receptor agonist call” value is “inactive”.

As to `CCCCCCCC(=O)[O-].[H+]`, the “odorant receptor agonist call” value is “inactive”.

For the next test, the target named is T5, UniProt Q8VG96.
T5 sequence (whole entry): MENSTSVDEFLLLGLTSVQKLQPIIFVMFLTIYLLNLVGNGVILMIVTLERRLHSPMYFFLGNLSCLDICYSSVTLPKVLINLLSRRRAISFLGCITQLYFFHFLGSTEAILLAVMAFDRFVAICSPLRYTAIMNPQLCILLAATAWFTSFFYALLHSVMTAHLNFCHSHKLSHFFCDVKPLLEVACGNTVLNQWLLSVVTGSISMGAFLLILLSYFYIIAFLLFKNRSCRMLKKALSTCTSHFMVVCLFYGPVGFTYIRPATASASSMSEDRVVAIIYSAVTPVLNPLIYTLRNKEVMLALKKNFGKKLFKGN
The settings on record: stereoisomer not certain. The essentials:
as §1
Regarding `CCCCCO`, the “odorant receptor agonist call” value is “inactive”.

On to `CCC(C(=O)O)c1ccccc1` (stereo not drawn), for which the “odorant receptor agonist call” value was “inactive”.

As to `O=c1ccc2ccccc2o1`, the “odorant receptor agonist call” value is “active”.

Turning to `CCCC(C)=O`, the “odorant receptor agonist call” value is “inactive”.

Take `CCCCOC(=O)C(C)OC(=O)CCC` (stereo not drawn): the “odorant receptor agonist call” value is “inactive”.

With `CCCCCCC(=O)[O-].[H+]`, the “odorant receptor agonist call” value is “inactive”.

As for `CCCCCCCC(=O)[O-].[H+]`, the “odorant receptor agonist call” value is “inactive”.

The next test deals with T6, UniProt Q8VGB9.
T6 sequence (whole entry): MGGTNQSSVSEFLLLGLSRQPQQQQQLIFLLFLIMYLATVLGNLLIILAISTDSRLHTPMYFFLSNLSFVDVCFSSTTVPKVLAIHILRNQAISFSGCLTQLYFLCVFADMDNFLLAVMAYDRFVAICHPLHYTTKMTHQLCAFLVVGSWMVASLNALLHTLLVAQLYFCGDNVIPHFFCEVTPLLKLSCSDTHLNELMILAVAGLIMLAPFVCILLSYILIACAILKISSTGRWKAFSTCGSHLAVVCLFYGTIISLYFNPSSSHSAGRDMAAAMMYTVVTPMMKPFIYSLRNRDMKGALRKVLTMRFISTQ
As to conditions: stereoisomer not certain. The essentials:
as §1
As to `CSSSC`, the “odorant receptor agonist call” value was “inactive”.

Consider `CC1CCC(C(C)C)C(=O)C1` (stereo not drawn), for which the “odorant receptor agonist call” value is “inactive”.

Consider `CCCC=O`, for which the “odorant receptor agonist call” value was “inactive”.

Turning to `CCCCCCC(C)O` (stereo not drawn), the “odorant receptor agonist call” value is “inactive”.

As to `CNc1ccccc1C(=O)OC`, the “odorant receptor agonist call” value is “inactive”.

Take `CC(C)=C1CCC(C)CC1=O` (stereo not drawn): the “odorant receptor agonist call” value is “inactive”.

Consider `CCOC(=O)C(C)CC` (stereo not drawn), for which the “odorant receptor agonist call” value was “inactive”.

As to `CCOC(=O)CC(C)C`, the “odorant receptor agonist call” value was “inactive”.

As for `CCCCCOC(=O)CC`, the “odorant receptor agonist call” value is “inactive”.

Regarding `CC(C)=CCCC(C)=CCOC(=O)C(C)C`, the “odorant receptor agonist call” value is “inactive”.

For the compound `COc1ccccc1`, the “odorant receptor agonist call” value was “inactive”.

Take `CCCO`: the “odorant receptor agonist call” value is “inactive”.

In the case of `Cc1c(C)c(C)c(C=O)c(C)c1C`, the “odorant receptor agonist call” value was “inactive”.

As for `CCCCCC(C=O)=Cc1ccccc1`, the “odorant receptor agonist call” value was “inactive”.

Take `CC(=O)OCc1ccc2c(c1)OCO2`: the “odorant receptor agonist call” value was “inactive”.

As to `CCC=CCCC=CC=O`, the “odorant receptor agonist call” value is “inactive”.

Take `CCCCCC(=Cc1ccccc1)C(OC)OC`: the “odorant receptor agonist call” value is “inactive”.

Turning to `CC=Cc1ccc(OC)cc1`, the “odorant receptor agonist call” value is “inactive”.

Turning to `C1CCOCC1`, the “odorant receptor agonist call” value was “inactive”.

`CCCCCCC(C=O)=Cc1ccccc1`: the “odorant receptor agonist call” value was “inactive”.

As for `CC(=O)C=CC1=C(C)CCCC1(C)C`, the “odorant receptor agonist call” value is “inactive”.
